Measurements from ChEMBL document CHEMBL1141554, “Discovery of new MurF inhibitors via pharmacophore modeling and QSAR analysis followed by in-silico screening” (Bioorg Med Chem, 2008).
Active and inactive are the calls of the source. No cut-off for these calls is given here.

Test system: Pseudomonas aeruginosa
Experiment: Antibacterial activity against Pseudomonas aeruginosa
Type: functional, organism-based

| SMILES | Activity |
| --- | --- |
| COc1ccc(NC(=O)C(=O)Cc2nc3ccc([N+](=O)[O-])cc3nc2O)c(OC)c1 | inactive |
| COc1ccc(CCN2C(=O)c3cccc4c(Sc5ccccc5[N+](=O)[O-])ccc(c34)C2=O)cc1OC | inactive |
| O=C1C=CC(=O)C(SCCCSC2=CC(=O)C(SCCCSC3=CC(=O)C=CC3=O)=CC2=O)=C1 | inactive |

Test system: Staphylococcus aureus
Experiment: Antibacterial activity against Staphylococcus aureus
Type: functional, organism-based

| SMILES | Activity |
| --- | --- |
| COc1ccc(NC(=O)C(=O)Cc2nc3ccc([N+](=O)[O-])cc3nc2O)c(OC)c1 | inactive |
| COc1ccc(CCN2C(=O)c3cccc4c(Sc5ccccc5[N+](=O)[O-])ccc(c34)C2=O)cc1OC | inactive |
| O=C1C=CC(=O)C(SCCCSC2=CC(=O)C(SCCCSC3=CC(=O)C=CC3=O)=CC2=O)=C1 | inactive |

Biological target: T1, UDP-N-acetylmuramoyl-tripeptide--D-alanyl-D-alanine ligase (Pseudomonas aeruginosa, UniProt Q9EY48)
T1 sequence (Q9EY48 whole entry): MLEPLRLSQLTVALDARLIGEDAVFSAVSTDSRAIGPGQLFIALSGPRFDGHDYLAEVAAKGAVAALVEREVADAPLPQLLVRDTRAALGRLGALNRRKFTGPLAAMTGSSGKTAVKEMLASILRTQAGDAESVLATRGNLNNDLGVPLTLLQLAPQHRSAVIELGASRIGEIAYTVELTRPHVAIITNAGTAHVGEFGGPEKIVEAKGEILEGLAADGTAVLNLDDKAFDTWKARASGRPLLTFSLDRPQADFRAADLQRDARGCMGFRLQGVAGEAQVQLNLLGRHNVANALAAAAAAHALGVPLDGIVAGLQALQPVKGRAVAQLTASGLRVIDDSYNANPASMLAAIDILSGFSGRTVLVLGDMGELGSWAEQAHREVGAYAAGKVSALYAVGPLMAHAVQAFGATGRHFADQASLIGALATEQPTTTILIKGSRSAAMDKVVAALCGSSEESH
Experiment: Inhibition of Pseudomonas aeruginosa MurF ATPase activity by spectrophotometric assay
Method in brief: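 Purified recombinant P. aeruginosa MurF was used at a high enzyme concentration. It was pre-incubated with a range of compound concentrations in pH 8.6 buffer (40 mM KCl, 500 mM NaCl, 1 mg/ml BSA, 10 mM MgCl2) before UDP-MurNAc-Ala-Glu-meso-A2pm and the other substrates were added. IC50 was derived from percent residual ATPase activity versus compound-free enzyme.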

| SMILES | IC50 |
| --- | --- |
| Cn1nnnc1SCC1=C(C(=O)O)N2C(=O)[C@@H](NC(=O)[C@H](OC=O)c3ccccc3)[C@H]2SC1 [CEFAMANDOLE NAFATE] | > 5000 µM |
| C[C@]12CCC(=O)C=C1CC[C@@H]1[C@@H]2[C@@H](O)C[C@@]2(C)[C@H]1CC[C@]2(O)C(=O)COC(=O)CCC1CCCC1 [HYDROCORTISONE CYPIONATE] | > 5000 µM |
| O=S(=O)(SC(=S)NCCNC(=S)SS(=O)(=O)c1ccc(Cl)cc1)c1ccc(Cl)cc1 | > 5000 µM |
| C[C@]12CCC(=O)C=C1CC[C@@H]1[C@@H]2[C@@H](O)C[C@@]2(C)[C@H]1CC[C@]2(O)C(=O)COC(=O)c1cc([N+](=O)[O-])ccc1Cl | > 5000 µM |
| COc1ccc(NC(=O)C(=O)Cc2nc3ccc([N+](=O)[O-])cc3nc2O)c(OC)c1 | 125 µM |
| CCOC(=O)Cn1/c(=N/N=C/c2ccc([N+](=O)[O-])o2)sc2cc(OC)ccc21 | > 5100 µM |
| COc1ccc(CCN2C(=O)c3cccc4c(Sc5ccccc5[N+](=O)[O-])ccc(c34)C2=O)cc1OC | 325 µM |
| O=S(=O)(O)c1ccc(/N=N/c2ccc(O)c(/N=N/c3ccc(S(=O)(=O)O)c4ccccc34)c2O)c2ccccc12 | > 5000 µM |
| O=C1C=CC(=O)C(SCCCSC2=CC(=O)C(SCCCSC3=CC(=O)C=CC3=O)=CC2=O)=C1 | 300 µM |
| C[C@]12CCC(=O)C=C1CC[C@@H]1[C@@H]2[C@@H](O)C[C@@]2(C)[C@H]1CC[C@]2(O)C(=O)COC(=O)C1C2C=CC(C2)C1C(=O)O (stereo not given in full) | 4300 µM |
| CSc1ncnc2c1ncn2CC(=O)[C@@]1(O)CC[C@H]2[C@@H]3CCC4=CC(=O)CC[C@]4(C)[C@H]3[C@@H](O)C[C@@]21C | 4800 µM |

Biological target: T2, UDP-N-acetylmuramoylalanine-D-glutamyl-lysine-D-alanyl-D-alanine ligase (Streptococcus pneumoniae R6, UniProt Q8DNV6)
T2 sequence (Q8DNV6 whole entry): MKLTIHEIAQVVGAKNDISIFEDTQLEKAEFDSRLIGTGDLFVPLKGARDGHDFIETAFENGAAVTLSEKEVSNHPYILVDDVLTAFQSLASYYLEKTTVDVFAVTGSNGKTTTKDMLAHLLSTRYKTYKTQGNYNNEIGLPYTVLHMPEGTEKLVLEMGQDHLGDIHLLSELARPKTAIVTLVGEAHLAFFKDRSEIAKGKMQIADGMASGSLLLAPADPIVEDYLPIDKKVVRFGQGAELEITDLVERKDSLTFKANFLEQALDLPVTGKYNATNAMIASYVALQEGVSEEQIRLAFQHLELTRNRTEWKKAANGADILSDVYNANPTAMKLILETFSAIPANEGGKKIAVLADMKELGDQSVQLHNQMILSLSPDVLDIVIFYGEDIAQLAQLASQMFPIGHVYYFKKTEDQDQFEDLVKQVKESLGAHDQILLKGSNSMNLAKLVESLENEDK
Experiment: Inhibition of Streptococcus pneumoniae MurF

| SMILES | IC50 |
| --- | --- |
| CCN(CC)S(=O)(=O)c1ccc(Cl)c(C(=O)Nc2sc3c(c2C#N)CC(c2ccc(O)cc2)CC3)c1 (stereo not given) | 0.054 µM |
| N#Cc1c(NC(=O)c2cc(S(=O)(=O)N3CCOCC3)c(F)cc2Cl)sc2c1CCC2 | > 6.4 µM |
| N#Cc1c(NC(=O)c2cc(S(=O)(=O)N3CCCCC3)ccc2Cl)sc2c1CCC2 | 2.5 µM |
| CCOC(=O)C1CCc2sc(NC(=O)c3cc(S(=O)(=O)N(CC)CC)ccc3Cl)c(C#N)c2C1 (stereo not given) | 6 µM |
| CCN(CC)S(=O)(=O)c1cc(C(=O)Nc2sc3c(c2C#N)CC(c2ccc(O)cc2)CC3)c(Cl)cc1Cl (stereo not given) | 0.067 µM |
| N#Cc1cc(CCc2ccncc2)sc1NC(=O)c1cc(S(=O)(=O)N2CCOCC2)ccc1Cl | 6 µM |
| N#Cc1c(NC(=O)c2cc(S(=O)(=O)N3CCOCC3)c(Cl)cc2Cl)sc2c1CC(c1ccc(O)cc1)CC2 (stereo not given) | 0.022 µM |
| N#Cc1c(NC(=O)c2cc(S(=O)(=O)N3CCOCC3)c(Cl)cc2Cl)sc2c1CC(c1ccccc1)CC2 (stereo not given) | 0.07 µM |

Test system: Escherichia coli
Experiment: Antibacterial activity against Escherichia coli
Type: functional, organism-based

| SMILES | Activity |
| --- | --- |
| COc1ccc(NC(=O)C(=O)Cc2nc3ccc([N+](=O)[O-])cc3nc2O)c(OC)c1 | inactive |
| COc1ccc(CCN2C(=O)c3cccc4c(Sc5ccccc5[N+](=O)[O-])ccc(c34)C2=O)cc1OC | inactive |
| O=C1C=CC(=O)C(SCCCSC2=CC(=O)C(SCCCSC3=CC(=O)C=CC3=O)=CC2=O)=C1 | inactive |

Test system: MurF (Streptococcus pneumoniae)
Experiment: Inhibition of Streptococcus pneumoniae MurF

| SMILES | IC50 |
| --- | --- |
| C[C@@H]1O[C@@H]1P(=O)(O)O [FOSFOMYCIN] | 15 µM |

Biological target: T3, UDP-N-acetylmuramoyl-tripeptide--D-alanyl-D-alanine ligase (Pseudomonas aeruginosa) (UniProt Q9EY48)
T3 sequence (whole entry): T1 sequence (Q9EY48 whole entry)
Experiment: Inhibition of Pseudomonas aeruginosa MurF ATPase activity assessed as residual enzyme activity at 5 mM by spectrophotometric assay relative to control

| SMILES | Activity |
| --- | --- |
| Cn1nnnc1SCC1=C(C(=O)O)N2C(=O)[C@@H](NC(=O)[C@H](OC=O)c3ccccc3)[C@H]2SC1 [CEFAMANDOLE NAFATE] | 84% |
| C[C@]12CCC(=O)C=C1CC[C@@H]1[C@@H]2[C@@H](O)C[C@@]2(C)[C@H]1CC[C@]2(O)C(=O)COC(=O)CCC1CCCC1 [HYDROCORTISONE CYPIONATE] | 86% |
| O=S(=O)(SC(=S)NCCNC(=S)SS(=O)(=O)c1ccc(Cl)cc1)c1ccc(Cl)cc1 | 71% |
| C[C@]12CCC(=O)C=C1CC[C@@H]1[C@@H]2[C@@H](O)C[C@@]2(C)[C@H]1CC[C@]2(O)C(=O)COC(=O)c1cc([N+](=O)[O-])ccc1Cl | 67% |
| COc1ccc(NC(=O)C(=O)Cc2nc3ccc([N+](=O)[O-])cc3nc2O)c(OC)c1 | 0% |
| CCOC(=O)Cn1/c(=N/N=C/c2ccc([N+](=O)[O-])o2)sc2cc(OC)ccc21 | 51% |
| COc1ccc(CCN2C(=O)c3cccc4c(Sc5ccccc5[N+](=O)[O-])ccc(c34)C2=O)cc1OC | 0% |
| O=S(=O)(O)c1ccc(/N=N/c2ccc(O)c(/N=N/c3ccc(S(=O)(=O)O)c4ccccc34)c2O)c2ccccc12 | 100% |
| O=C1C=CC(=O)C(SCCCSC2=CC(=O)C(SCCCSC3=CC(=O)C=CC3=O)=CC2=O)=C1 | 0% |
| C[C@]12CCC(=O)C=C1CC[C@@H]1[C@@H]2[C@@H](O)C[C@@]2(C)[C@H]1CC[C@]2(O)C(=O)COC(=O)C1C2C=CC(C2)C1C(=O)O (stereo not given in full) | 42% |
| CSc1ncnc2c1ncn2CC(=O)[C@@]1(O)CC[C@H]2[C@@H]3CCC4=CC(=O)CC[C@]4(C)[C@H]3[C@@H](O)C[C@@]21C | 48% |
